Assay outcomes from PubChem.
Most compounds without a hit are left out; they make up all but 1.6% or so of the library.
KLK7 zymogen act = proKLK7 zymogen activators, primary screen, biochemical, fluorescence intensity. Kallikrein-7 (Homo sapiens), P49862. purified proKLK7, EDANS-DABCYL substrate fluorescence; 100% is mature enzyme control, 0% vehicle. activation, % at 7 µM. actives 0.9% (n = 370,000);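 active = activation above the mean of all tested compounds plus 3 SD, computed per campaign excluding outliers beyond control limits, cut at about 13% in these data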
Target sequence (P49862 whole entry, looked up): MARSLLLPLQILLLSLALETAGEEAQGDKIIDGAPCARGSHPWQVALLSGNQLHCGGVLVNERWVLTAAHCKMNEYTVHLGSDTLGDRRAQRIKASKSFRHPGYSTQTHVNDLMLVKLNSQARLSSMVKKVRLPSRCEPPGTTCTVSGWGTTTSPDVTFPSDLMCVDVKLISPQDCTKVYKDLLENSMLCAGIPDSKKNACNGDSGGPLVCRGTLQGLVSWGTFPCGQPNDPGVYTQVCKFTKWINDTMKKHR
proCasp3 act = activators of human procaspase-3 D3A mutant, primary screen, biochemical, absorbance, PC-3 D3A mutant, single concentration | Caspase-3 (Homo sapiens), P42574 | recombinant procaspase-3 D3A, Ac-DEVD-pNA absorbance 405 nm | activation, % at 8.5 µM | actives 0.11% (n = 330,000) | AID 463141, 2010;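 active = activation above the mean of all tested compounds plus 3 SD, cut at about 21% in these data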;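 note: 0% = DMSO alone and 100% = DMSO wells spiked with extra 5 µM PC-3 D3A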
Target sequence (P42574 whole entry D9A/D28A/D175A): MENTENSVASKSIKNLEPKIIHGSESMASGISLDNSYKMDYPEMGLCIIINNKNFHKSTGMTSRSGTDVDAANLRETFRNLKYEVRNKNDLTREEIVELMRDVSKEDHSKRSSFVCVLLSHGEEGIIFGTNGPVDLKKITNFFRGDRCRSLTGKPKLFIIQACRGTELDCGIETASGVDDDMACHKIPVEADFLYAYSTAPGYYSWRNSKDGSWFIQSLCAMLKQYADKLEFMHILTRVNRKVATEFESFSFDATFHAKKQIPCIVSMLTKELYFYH
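System: Procaspase-3 D3A mutant. Medium: Zinc-free 300 mM NaCl, 50 mM HEPES, 0.01% Triton X-100. Schedule: 1 h preincubation plus 2 h reaction at 25 °C. Measured by: 405 nm absorbance of p-nitroaniline, reads at 0 and 120 min. Read-out: percent activation relative to control range.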
proCasp7 act = procaspase-7 activators, primary screen, counter-screen for procaspase-3 activator project, biochemical, absorbance, HTS, human | activation, % at 8.5 µM | recombinant procaspase-7, Ac-DEVD-pNA absorbance 405 nm; D23A/D198A/D206A triple mutant, cannot self-cleave; scale: DMSO 0, 5 µM enzyme 100 | actives 0.093% (n = 330,000) | Caspase-7 (Homo sapiens), P55210;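 active = percent activation above the screen-wide mean plus 3 SD, cut at about 25% in these data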
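System: Procaspase-7 triple mutant (PC-7 D3A); measure: % activation from two-timepoint absorbance difference, scaled to controls; times: 1 h compound preincubation, 2 h substrate cleavage, 25 °C; also added: Ac-DEVD-pNA substrate, 400 µM as added; measured by: Epi-absorbance of released pNA at 405 nm, two timepoints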
Neddylation inh = inhibitors of cullin neddylation, primary screen, biochemical, TR-FRET, uHTS, NAE and Ubc12; NEDD8-conjugating enzyme Ubc12 (Homo sapiens) + NEDD8-activating enzyme E1 regulatory …; calls only at 25 µM; actives 0.58% (n = 360,000); AID 651699, 2012; in the data active = inhibition above about 36%
KLK7 act conf = proKLK7 zymogen activators, confirmation, biochemical, fluorescence intensity, triplicate; actives 68% (n = 3,200); AID 686949, 2013; activation, % at 7 µM; purified proKLK7, EDANS-DABCYL substrate fluorescence; scaled: vehicle 0, mature enzyme 100; shares compounds with KLK7 zymogen act;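 active = activation, as change over the incubation, above the mean of all tested compounds plus 3 SD, cut at about 13% in these data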
EDANS-DABCYL int = EDANS-DABCYL substrate optical interference, artefact control for kallikrein-7 zymogen activator project, biochemical, fluorescence intensity, high throughput | shares compounds with KLK7 zymogen act | no enzyme, 4 h; solvent 0%, active enzyme control 100% | activation, % at 7 µM | actives 80% (n = 3,200);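 active = activation above the all-compound mean plus 3 SD, ignoring values outside control-based bounds, cut at about 4.8% in these data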;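 note: value is the 4 h activation minus the activation read at time zero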
K7 EDANS ctr = optically interferes with EDANS-DABCYL fluorescence, kallikrein-7 activator counter-screen; shares compounds with KLK7 zymogen act; EDANS-DABCYL peptide fluorescence interference, no enzyme; EC50, µM; actives 20% (n = 250); AID 720493;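 active = compounds that raise the fluorescence signal in this interference counterscreen, with EC50 at or below 10 µM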;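 note: intact quenched peptide substrate alone read at 355 nm excitation and 520 nm emission; signal is fluorescence gain from T0 to T4 after four hours at room temperature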
* = called active by the depositor; i = inactive; · = no result shown.

SMILES	KLK7 zymogen act	proCasp3 act	proCasp7 act	Neddylation inh	KLK7 act conf	EDANS-DABCYL int	others
CCc1cc2c(=O)c(-c3cscn3)coc2c(CN(C)C)c1O	30*	7	2	·	63*	71*
COC(=O)CC1C(=O)NCCN1C(=O)c1oc2c(C)c(C)ccc2c1C (stereo not given)	-1	·	·	i	·	·
CCOP(=O)(OCC)c1nc(-c2ccccc2Cl)oc1N1CCOCC1	0	-5	-8	i	·	·
Cc1ccc(N(CCC#N)C(=O)COC(=O)C2=COCCO2)cc1	0	6	5	i	·	·
COc1ccc(/C=C/C(=O)NC(=S)Nc2ccc(S(N)(=O)=O)cc2)cc1OC	19*	-4	3	i	13*	17*
Cc1ccc(-n2[nH]c(C)c(C=Nc3ccc(S(=O)(=O)Nc4nccs4)cc3)c2=O)cc1C	0	11	5	i	·	·
CCOC(=O)C1CCN(C(=O)Nc2ccc3nc(C)c(C)nc3c2)CC1	23*	2	5	·	46*	53*
CCOP(=O)(OCC)c1nc(-c2cccc3ccccc23)oc1N1CCOCC1	63*	-1	12	i	63*	58*
COCCNC(=O)Cc1c(C)c2cc3c(cc2oc1=O)OC(C)(C)CC3	13*	·	·	·	15*	10.0*	K7 EDANS ctr=>70
CCOC(CCNC(=O)c1cc(-c2cccs2)nc2ccccc12)OCC	32*	16	12	·	9	9.8*
O=C(NC1=NCCS1)c1cc(-c2cccnc2)nc2ccccc12	0	3	10	i	·	·
COc1cc(/C=C/C(=O)Nc2ccncc2)cc(OC)c1OC	28*	5	1	·	8	18*
CC1(C)Cc2c(sc3nc(SCC(=O)NCc4ccco4)n(-c4ccccc4)c(=O)c23)CS1	-1	-5	-4	i	·	·
CNc1nc2sc3c(c2c(=O)n1C)CC(C)(C)SC3	23*	0	-5	·	1	2
COc1ccc(C2C3=C(CCCC3=O)Nc3c(-c4ccccc4)c(C)nn32)cc1 (stereo not given)	·	-1	5	·	·	·
CC(C)NC(=O)c1cc(-c2cccs2)nc2ccccc12	2	-2	4	·	·	·
O=C(CCc1c[nH]c2ccccc12)NCC(=O)Nc1ccc(F)c(F)c1F	-1	3	4	i	·	·
C[C@@]12CC[C@@H](C3=C(CCC3)C1)N2c1ccccc1	0	·	·	i	·	·
COc1ccc(/C=C/C(=O)Nc2ccc(-n3nncc3-c3ccc(OC)c(OC)c3)cc2)cc1OC	28*	2	-9	·	-9	-20
O=C(O)CCN1CCc2ccccc2C1c1ccncc1 (stereo not given)	0	-1	-2	i	·	·
COc1ccc(CCNC(=O)CSc2nc(N)c(C#N)c(-c3cccs3)c2C#N)cc1OC	22*	0	2	i	35*	41*
CCc1cccc(NC(=O)CCS(=O)(=O)c2ccc(Br)cc2)c1	-1	-1	-8	i	·	·
Cc1ccc2nc3c(c(N)c2c1)CCN3C	3	0	-13	i	·	·
Nc1cccc2c1C(=O)N(C(=O)/C=C/c1ccc(F)cc1)C2=O	3	13	10	·	·	·
COc1ccc(CNC(=O)COC(=O)c2cc(-c3cccs3)nc3ccccc23)cc1OC	15*	7	17	·	-3	0
SMILES	KLK7 zymogen act	proCasp3 act	proCasp7 act	Neddylation inh	KLK7 act conf	EDANS-DABCYL int	others
Cc1ccc(-n2[nH]c(C)c(C=Nc3ccc4[nH]c(=O)[nH]c4c3)c2=O)cc1	379*	-5	10	i	443*	407*
COc1ccc(C(O)c2ncc(-c3cccc4ccccc34)[nH]2)cc1F (stereo not given)	-1	·	·	i	·	·
CCOc1ccccc1C(=O)NC(C(=O)N(C)c1c(N)n(Cc2ccccc2)c(=O)[nH]c1=O)C(C)C (stereo not given)	0	·	·	i	·	·
CCCCCC(=O)Nc1ccc2oc(-c3cccnc3)nc2c1	2	-10	3	·	·	·
O=C1CC/C=C\C[C@@H](CC(=O)N(CCO)Cc2ccccc2)C(=O)N2CCC[C@H]2CO1	0	1	-8	i	·	·
O=C(N=C1SC2CS(=O)(=O)CC2N1Cc1ccccc1Cl)C1CC1 (stereo not given)	0	13	8	i	·	·
Cc1cc(C)c2c(N)c(C(=O)NN3CC(=O)N(c4cccc(Cl)c4)CC3=O)sc2n1	13*	-3	-3	i	5	-3
CCOC(=O)c1c(-c2ccccc2)cn2c(C)cc(C)nc12	13*	-12	-2	·	6	-2
Nc1cccc2c1C(=O)N(C(=O)c1ccco1)C2=O	32*	3	-10	·	154*	178*
O=C(NC1=NCCS1)c1cc(-c2cccs2)nc2ccccc12	35*	0	-3	·	-28	-14
O=C(c1ccco1)N1C(=O)c2cccc3cccc1c23	35*	-1	18	i	87*	90*
Cc1ccc(-n2[nH]c(C)c(C=Nc3ccc4[nH]c(=O)[nH]c4c3)c2=O)cc1C	179*	-21	-22	·	186*	169*
O=C(Cc1ccccc1)Nc1ccc2oc(-c3cccnc3)nc2c1	22*	-11	-5	·	-10	-9
O=C(c1cccs1)N1C(=O)c2cccc3cccc1c23	32*	9	-8	i	-1	-12
Cc1nn2c(c1-c1ccccc1)NC1=C(C(=O)CCC1)C2c1ccccc1 (stereo not given)	30*	1	1	·	63*	74*
O=C(O)c1ccc(/C=N/NC(=O)c2cc(-c3cccs3)nc3ccccc23)cc1	23*	-4	8	·	28*	21*	K7 EDANS ctr=i
Cc1cc(C)c2c(N)c(C(=O)NN3CC(=O)N(c4ccccc4)CC3=O)sc2n1	109*	-1	6	·	32*	38*
Cc1[nH]n(-c2cccc3ccccc23)c(=O)c1C=Nc1ccc2[nH]c(=O)[nH]c2c1	0	-6	-9	i	·	·
CCOC(=O)C1CCN(C(=O)CSc2ccccc2Cl)CC1	0	0	-3	i	·	·
Cc1ccc2nc3c(c(N)c2c1)CCN3c1ccccc1	106*	-3	1	i	-188	-84
